Test results published in ChEMBL document CHEMBL4393692, “Thiazolidinone/thiazole based hybrids - New class of antitrypanosomal agents” (Eur J Med Chem, 2019).
pIC50: −log10 of the molar value. Activity calls are given as the source filed them. The calls are words filed in the database; no cut-off is given here.

Tests used:
[1] = tested on: Trypanosoma brucei brucei; assay: Antitrypanosomal activity against bloodstream form of Trypanosoma brucei brucei 90-13 reduction in parasite growth at 1 ug/ml after 72 hrs by resazurin dye based fluorescence assay relative to control; assay type: functional; details: for inhibition at 1 µg/mL: 90-13, 72 h
How it was run: (§1)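 Bloodstream forms grown in HMI9 + 10% FCS, 37°C, 5% CO2. Log-phase cells harvested at 3000xg and seeded at 10^5 cells/ml, exposed to test substance from DMSO stock at a single screening level of 10 or 1 µg/mL for 72 h. Resazurin added (final 45 µM), 4 h more, then fluorescence read. Growth inhibition expressed against DMSO control.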

[2] = tested on: Trypanosoma brucei brucei; assay: Antitrypanosomal activity against bloodstream form of Trypanosoma brucei brucei 90-13 assessed as reduction in parasite growth at 10 ug/ml after 72 hrs by resazurin dye based fluorescence assay relative to control; assay type: functional; details: 90-13, 72 h; how it was run: as §1
[3] = tested on: Trypanosoma brucei brucei; assay: Antitrypanosomal activity against bloodstream form of Trypanosoma brucei brucei 90-13 reduction in parasite growth after 72 hrs by resazurin dye based fluorescence assay; assay type: functional, organism-based; details: 90-13, 72 h
How it was run: (§2)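 Bloodstream parasites cultured in HMI9 with 10% FCS at 37°C under 5% CO2. Log-phase cells harvested at 3000xg, plated at 10^5 cells/ml with dilutions from 10 down to 0.625 µg/ml (DMSO stocks) for 72 h. Resazurin added at 45 µM final, fluorescence read after a further 4 h. Inhibition vs DMSO control. IC50 from dose-response curve, mean ± SD of three independent experiments.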

[4] = Acute toxicity in ip dosed mouse by Litchfield-Wilcoxon method; assay type: organism-based; details: in vivo
How it was run: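 White male mice of 23-25 g; compounds dissolved in 0.9% NaCl saline with 1-2 drops Tween-80, stock prepared immediately before use. Single intraperitoneal injection at increasing doses within 100–1000 mg/kg, 4 or 5 dose levels with 6 animals per dose. LD50 derived by the Litchfield-Wilcoxon method.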

[5] = Cytotoxicity against human AB943 cells assessed as reduction in cell viability after 5 days resazurin dye based fluorescence assay; details: 120 h
How it was run: (§3)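 Human primary fibroblasts grown in RPMI with 25 mM HEPES pH 7.3 and 10% FCS, 37°C, 5% CO2. After trypsinisation, seeded at 5000 cells/well and incubated 24 h. Then washed and exposed to two-fold drug dilutions, final DMSO below 1%, for 5 days. Resazurin added, fluorescence read (ex 530/em 590 nm) after 4 h. Growth inhibition vs DMSO control. SI = IC50 fibroblast / IC50 T. b. gambiense.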

[6] = tested on: Trypanosoma brucei gambiense; assay: Antitrypanosomal activity against bloodstream form of Trypanosoma brucei gambiense Feo reduction in parasite growth after 72 hrs by resazurin dye based fluorescence assay; assay type: functional, organism-based; how it was run: as §2
[7] = Selectivity index, ratio of IC50 for human AB943 cells to IC50 of bloodstream form of Trypanosoma brucei gambiense Feo; assay type: toxicity; details: read-out: Ratio IC50; how it was run: as §3

Row | pIC50 [6] | SMILES | inhibition at 1 µg/mL [1] [%] | inhibition at 10 µg/mL [2] [%] | pIC50 [5] | also measured
1 | – | O=C(CC1S/C(=N\N=C2CCCCC2)NC1=O)Nc1ccc(F)cc1 (configuration not stated) | -4.65 | -4.66 | – | –
2 | – | O=C(CC1S/C(=N\N=C\c2c(-c3ccccc3)[nH]c3ccccc23)NC1=O)Nc1ccc(Cl)cc1 (configuration not stated) | – | – | – | pIC50 [3]: 5.04
3 | – | O=C(CC1S\C(=N/N=C/C=C/c2ccccc2)NC1=O)c1ccc(F)cc1 (configuration not stated) | 38.7 | 57.3 | – | –
4 | – | O=C(O)CC1S/C(=N\N=C\c2c(-c3ccc(Cl)cc3)[nH]c3ccccc23)NC1=O (configuration not stated) | – | – | – | LD50 [4]: 290 mg/kg
5 | 8.82 | N=C(N)c1ccc(OCCCCCOc2ccc(C(=N)N)cc2)cc1 [PENTAMIDINE] | – | – | 4.63 | pIC50 [3]: 8.85
6 | – | O=C(CC1S/C(=N\N=C\c2c(-c3ccccc3)[nH]c3ccccc23)NC1=O)c1ccc(F)cc1 (configuration not stated) | – | – | – | pIC50 [3]: 4.97
7 | – | O=C(O)CC1S\C(=N/N=C/C(Cl)=C/c2ccc([N+](=O)[O-])cc2)N(c2ccc(O)cc2)C1=O (configuration not stated) | -1.57 | 25 | – | –
8 | – | CC12CCC(C/C1=N/N=C1/NC(=O)C(CC(=O)Nc3ccc(Cl)cc3)S1)C2(C)C (configuration not stated) | 14.1 | 97.8 | – | –
9 | – | O=C(CC1S/C(=N\N=C\c2c(-c3ccccc3)[nH]c3ccccc23)NC1=O)Nc1ccc(Br)cc1 (configuration not stated) | – | – | – | pIC50 [3]: 5.10
10 | – | O=C1N/C(=N/N=C/c2c(-c3ccccc3)[nH]c3ccccc23)SC1CCO (configuration not stated) | – | – | – | pIC50 [3]: 6.77
11 | – | O=C(CC1S/C(=N\N=C\c2c(-c3ccccc3)[nH]c3ccccc23)NC1=O)c1ccc2c(c1)CCCC2 (configuration not stated) | – | – | – | pIC50 [3]: 4.88
12 | – | O=C(CC1S\C(=N/N=C/C=C/c2ccccc2)NC1=O)Nc1ccc([N+](=O)[O-])cc1 (configuration not stated) | – | 56.1 | – | inhibition [1]: inactive
13 | 5.33 | CC1CS(=O)(=O)CCN1/N=C/c1ccc([N+](=O)[O-])o1 (configuration not stated) [NIFURTIMOX] | – | – | 4.19 | pIC50 [3]: 5.62; selectivity ratio [7]: 14
14 | – | O=C(O)CCCNC(=O)CC1S/C(=N\N=C\c2ccco2)NC1=O (configuration not stated) | 0.06 | 10 | – | –
15 | – | O=C(CC1S/C(=N\N=C2CCCCC2)NC1=O)c1ccc(F)cc1 (configuration not stated) | 8.16 | 98.5 | – | –
16 | – | C=CCN1C(=O)C(CC(=O)c2ccc(F)cc2)S/C1=N\N=C\c1ccc(N(C)C)cc1 (configuration not stated) | 11.1 | 14.7 | – | –
17 | – | CC12CCC(C/C1=N/N=C1/NC(=O)C(CC(=O)c3ccc(F)cc3)S1)C2(C)C (configuration not stated) | 36.1 | 42 | – | –
18 | – | O=C(CC1S\C(=N/N=C/C=C/c2ccccc2)NC1=O)c1ccc2c(c1)CCCC2 (configuration not stated) | 7.69 | 53.2 | – | –
19 | – | O=C(O)CC1S/C(=N\N=C\c2c(-c3ccccc3)[nH]c3ccccc23)NC1=O (configuration not stated) | – | – | – | LD50 [4]: 240 mg/kg
20 | – | COc1cc(/C=N/N=C2\SC(CC(=O)c3ccc(F)cc3)C(=O)N2c2ccc(O)cc2)ccc1OCC(=O)O (configuration not stated) | 15.1 | 14.5 | – | –

Row | pIC50 [6] | SMILES | inhibition at 1 µg/mL [1] [%] | inhibition at 10 µg/mL [2] [%] | pIC50 [5] | also measured
21 | – | O=C(O)CCCCCNC(=O)CC1S/C(=N\N=C\c2c(-c3ccccc3)[nH]c3ccccc23)NC1=O (configuration not stated) | – | – | – | pIC50 [3]: 4.85
22 | – | CCOC(=O)c1ccc(NC(=O)CC2S/C(=N\N=C\c3c(-c4ccccc4)[nH]c4ccccc34)NC2=O)cc1 (configuration not stated) | – | – | – | pIC50 [3]: 5.16
23 | 5.44 | C=CCSc1nn2c(/C=N/N=C3\SC(CC)C(=O)N3c3ccc(O)cc3)c(-c3ccccc3)nc2s1 (configuration not stated) | – | – | < 4.05 | selectivity ratio [7]: > 26
24 | – | Cc1ccc(NC(=O)CC2S/C(=N\N=C3\CC4CCC3(C)C4(C)C)NC2=O)cc1 (configuration not stated) | 4.18 | 30 | – | –
25 | 6.29 | CCc1nn2c(/C=N/N=c3\scc(-c4ccc([N+](=O)[O-])cc4)n3-c3ccc(O)cc3)c(-c3ccc(Br)cc3)nc2s1 | – | – | < 4.15 | selectivity ratio [7]: > 150
26 | – | O=C(CC1S/C(=N\N=C2CCCCC2)NC1=O)Nc1ccc([N+](=O)[O-])cc1 (configuration not stated) | – | 44.9 | – | inhibition [1]: inactive
27 | 5.55 | O=C(CC1S/C(=N\N=C\c2c(-c3ccccc3)[nH]c3ccccc23)NC1=O)c1ccccc1 (configuration not stated) | – | – | – | pIC50 [3]: 5.11
28 | – | O=C(CC1S\C(=N/N=C/C=C/c2ccccc2)N(c2ccc(O)cc2)C1=O)Nc1ccc(F)cc1 (configuration not stated) | 1.18 | -8.23 | – | –
29 | 6.00 | CCc1nn2c(/C=N/N=C3\SC(CCOC(C)=O)C(=O)N3c3ccc(O)cc3)c(-c3ccc(Br)cc3)nc2s1 (configuration not stated) | – | – | 4.95 | selectivity ratio [7]: 11
30 | – | O=C(O)CCNC(=O)CC1S/C(=N\N=C\c2c(-c3ccccc3)[nH]c3ccccc23)NC1=O (configuration not stated) | – | – | – | pIC50 [3]: 4.46
31 | – | CC12CCC(C/C1=N/N=C1/NC(=O)C(CC(=O)Nc3ccc(Br)cc3)S1)C2(C)C (configuration not stated) | – | 97 | – | inhibition [1]: inactive
32 | – | C=CCN1C(=O)C(CC(=O)c2ccc(F)cc2)S/C1=N\N=C\c1ccccc1 (configuration not stated) | 11.1 | 14.7 | – | –
33 | 5.24 | C=CCSc1nn2c(/C=N/N=C3/NC(=O)C(CCOC(C)=O)S3)c(-c3ccccc3)nc2s1 (configuration not stated) | – | – | 4.72 | selectivity ratio [7]: 3
34 | – | O=C(CC1S/C(=N\N=C\c2ccco2)NC1=O)c1ccc2c(c1)CCCC2 (configuration not stated) | 9.82 | 10.9 | – | –
35 | – | O=C(O)CC1SC(N/N=C/C=C/c2ccccc2[N+](=O)[O-])=NC1=O (configuration not stated) | 3.28 | 24.9 | – | –
36 | 6.09 | O=C1CS/C(=N\N=C\c2c(-c3ccc(Cl)cc3)[nH]c3ccccc23)N1c1ccc(O)cc1 | – | – | < 4.00 | selectivity ratio [7]: > 130
37 | 6.28 | CCOC(=O)c1sc(N/N=C/c2c(-c3ccc(Cl)cc3)[nH]c3ccccc23)nc1C | – | – | 4.69 | selectivity ratio [7]: 39
38 | – | O=C(CC1S\C(=N/N=C/C=C/c2ccccc2)N(Cc2ccco2)C1=O)Nc1cccc(C(F)(F)F)c1 (configuration not stated) | 5.06 | 98.9 | – | –
39 | 6.19 | CCOC(=O)c1s/c(=N\N=C\c2c(-c3ccc([N+](=O)[O-])cc3)nc3sc(CC)nn23)n(-c2ccc(O)cc2)c1C | – | – | < 4.10 | selectivity ratio [7]: > 130

Row | SMILES | pIC50 [6] | inhibition at 1 µg/mL [1] [%] | inhibition at 10 µg/mL [2] [%] | pIC50 [5] | also measured
40 | CC(=O)OCCC1S/C(=N\N=C\c2c(-c3ccccc3)[nH]c3ccccc23)NC1=O (configuration not stated) | 6.64 | – | – | 4.68 | pIC50 [3]: 7.22; LD50 [4]: 200 mg/kg; selectivity ratio [7]: 95
41 | CCC1S/C(=N\N=C\c2c(-c3ccc(Cl)cc3)[nH]c3ccccc23)N(c2ccc(O)cc2)C1=O (configuration not stated) | 6.07 | – | – | 4.07 | LD50 [4]: 330 mg/kg; selectivity ratio [7]: 100
42 | O=C1CS/C(=N\N=C\c2c(-c3ccc(Cl)cc3)[nH]c3ccccc23)N1 | 5.41 | – | – | – | LD50 [4]: 270 mg/kg
43 | CC1S/C(=N\N=C\c2c(-c3ccc(Cl)cc3)[nH]c3ccccc23)NC1=O (configuration not stated) | 5.65 | – | – | 5.28 | LD50 [4]: 310 mg/kg; selectivity ratio [7]: 2
44 | CC1S/C(=N\N=C\c2c(-c3ccccc3)[nH]c3ccccc23)NC1=O (configuration not stated) | 6.68 | – | – | 4.55 | LD50 [4]: 220 mg/kg; selectivity ratio [7]: 130
45 | CCC1S/C(=N\N=C\c2c(-c3ccccc3)[nH]c3ccccc23)NC1=O (configuration not stated) | 6.96 | – | – | 4.61 | pIC50 [3]: 7.52; LD50 [4]: 220 mg/kg; selectivity ratio [7]: 220
